Marks after values point to notes of the source that are not given here. Residues, ends and D or L forms follow the SMILES beside them.
What was measured:
[1] = Serum biochemistry of cynomolgus monkeys at the end of treatment; assay type: in vivo; conditions: median (IQR)
Method in brief: (§1)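 GLP 10-day study in male and female cynomolgus monkeys (n = 3-5/sex/group) dosed once daily with 0 (placebo), 5, 10 or 15 mg/kg test compound by i.v. infusion over 60 ± 5 min. Hematology, serum chemistry and coagulation were taken at end of treatment and reported as median (IQR). Dose groups were compared by Kruskal-Wallis with Dunn's multiple comparison test.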

[2] = Single-dose i.v. pharmacokinetics in a vervet; assay type: in vivo, vervet/African green monkey (Chlorocebus aethiops sabaeus); conditions: 3 mg/kg single i.v. bolus, n=1
Method in brief: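 Adult male vervet given a single 3 mg/kg i.v. bolus of test compound. Blood was sampled at 0.5, 1, 4, 8, 24, 48, 72, 96, 120 and 192 h. Clarified plasma was diluted 1:10 into 5% formic acid-5% acetonitrile and quantified by UPLC with photodiode array detection. Noncompartmental analysis used nominal times; λz was fitted over up to the last four log-linear points.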

[3] = Coagulation in cynomolgus monkeys at the end of treatment; assay type: in vivo; conditions: median (IQR)
Method in brief: as §1

CC[C@H](C)[C@@H]1NC(=O)[C@@H]2CSSC[C@H](NC(=O)[C@H](CCCNC(=N)N)NC(=O)[C@@H]3CSSC[C@H](NC1=O)C(=O)N[C@@H]([C@@H](C)O)C(=O)N[C@@H](CCCNC(=N)N)C(=O)NCC(=O)N[C@@H](Cc1ccccc1)C(=O)N3)C(=O)N[C@@H](CC(C)C)C(=O)N[C@H]1CSSC[C@H](NC(=O)[C@H](C(C)C)NC(=O)CNC(=O)[C@H](CCCNC(=N)N)NC(=O)[C@H](CCCNC(=N)N)NC1=O)C(=O)N[C@@H](CCCNC(=N)N)C(=O)N2 [RTD-1, Rhesus theta (θ) defensin-1] (HELM PEPTIDE1{G.F.C.R.C.L.C.R.R.G.V.C.R.C.I.C.T.R}$PEPTIDE1,PEPTIDE1,3:R3-16:R3|PEPTIDE1,PEPTIDE1,5:R3-14:R3|PEPTIDE1,PEPTIDE1,7:R3-12:R3|PEPTIDE1,PEPTIDE1,1:R1-18:R2$$$V2.0)
A/G ([1]; female, 5 mg/kg/day): 1.7 (0.2) | ALP ([1]; female, 5 mg/kg/day): 576.0 (132.0) U/L | ALT ([1]; female, 5 mg/kg/day): 112.0 (50.0) U/L | AST ([1]; female, 5 mg/kg/day): 69.0 (22.0) U/L | Albumin ([1]; female, 5 mg/kg/day): 4.5 (0.5) g/dL | CK ([1]; female, 5 mg/kg/day): 301.0 (38.0) U/L | Calcium ([1]; female, 5 mg/kg/day): 10.0 (0.4) mg/dL | Chloride ([1]; female, 5 mg/kg/day): 107.0 (1.5) mmol/L | Cholesterol ([1]; female, 5 mg/kg/day): 104.0 (17.5) mg/dL | Creatinine ([1]; female, 5 mg/kg/day): 0.5 (0.1) mg/dL | GGT ([1]; female, 5 mg/kg/day): 92.0 (14.0) U/L | Globulin ([1]; female, 5 mg/kg/day): 2.7 (0.4) g/dL | Glucose ([1]; female, 5 mg/kg/day): 60.0 (7.5) mg/dL | Phos ([1]; female, 5 mg/kg/day): 5.7 (0.2) mg/dL | Potassium ([1]; female, 5 mg/kg/day): 4.9 (0.6) mmol/L | Sodium ([1]; female, 5 mg/kg/day): 146.0 (0.0) mmol/L | T-Bil ([1]; female, 5 mg/kg/day): 0.2 (0.0) mg/dL | TP ([1]; female, 5 mg/kg/day): 7.6 (0.7) g/dL | Triglycerides ([1]; female, 5 mg/kg/day): 49.0 (8.5) mg/dL | Urea N ([1]; female, 5 mg/kg/day): 15.0 (4.0) mg/dL | A/G ([1]; female, 10 mg/kg/day): 1.6 (0.2) | ALP ([1]; female, 10 mg/kg/day): 915.0 (64.0) U/L | ALT ([1]; female, 10 mg/kg/day): 126.0 (87.5) U/L | AST ([1]; female, 10 mg/kg/day): 104.0 (16.0) U/L | Albumin ([1]; female, 10 mg/kg/day): 4.3 (0.1) g/dL | CK ([1]; female, 10 mg/kg/day): 1,102.0 (1,584.0) U/L | Calcium ([1]; female, 10 mg/kg/day): 10.0 (0.1) mg/dL | Chloride ([1]; female, 10 mg/kg/day): 109.0 (2.0) mmol/L | Cholesterol ([1]; female, 10 mg/kg/day): 91.0 (10.5) mg/dL | Creatinine ([1]; female, 10 mg/kg/day): 0.6 (0.1) mg/dL | GGT ([1]; female, 10 mg/kg/day): 88.0 (7.0) U/L | Globulin ([1]; female, 10 mg/kg/day): 2.7 (0.4) g/dL | Glucose ([1]; female, 10 mg/kg/day): 59.0 (6.5) mg/dL | Phos ([1]; female, 10 mg/kg/day): 5.3 (0.6) mg/dL | Potassium ([1]; female, 10 mg/kg/day): 5.1 (0.9) mmol/L | Sodium ([1]; female, 10 mg/kg/day): 146.0 (3.0) mmol/L | T-Bil ([1]; female, 10 mg/kg/day): 0.2 (0.1) mg/dL | TP ([1]; female, 10 mg/kg/day): 7.0 (0.3) g/dL | Triglycerides ([1]; female, 10 mg/kg/day): 49.0 (1.5) mg/dL | Urea N ([1]; female, 10 mg/kg/day): 16.0 (4.5) mg/dL | A/G ([1]; female, 15 mg/kg/day): 1.5 (0.0) | ALP ([1]; female, 15 mg/kg/day): 943.0 (411.0) U/L | ALT ([1]; female, 15 mg/kg/day): 92.0 (36.0) U/L | AST ([1]; female, 15 mg/kg/day): 95.0 (45.0) U/L | Albumin ([1]; female, 15 mg/kg/day): 4.3 (0.6) g/dL | CK ([1]; female, 15 mg/kg/day): 891.0 (603.0) U/L | Calcium ([1]; female, 15 mg/kg/day): 10.2 (0.4) mg/dL | Chloride ([1]; female, 15 mg/kg/day): 111.0 (1.0) mmol/L | Cholesterol ([1]; female, 15 mg/kg/day): 94.0 (13.0) mg/dL | Creatinine ([1]; female, 15 mg/kg/day): 0.7 (0.1) mg/dL | GGT ([1]; female, 15 mg/kg/day): 99.0 (37.0) U/L | Globulin ([1]; female, 15 mg/kg/day): 2.8 (0.1) g/dL | Glucose ([1]; female, 15 mg/kg/day): 78.0 (18.0)^c mg/dL | Phos ([1]; female, 15 mg/kg/day): 5.3 (0.3)^c mg/dL | Potassium ([1]; female, 15 mg/kg/day): 6.0 (1.0) mmol/L | Sodium ([1]; female, 15 mg/kg/day): 146.0 (4.0) mmol/L | T-Bil ([1]; female, 15 mg/kg/day): 0.2 (0.2) mg/dL | TP ([1]; female, 15 mg/kg/day): 7.1 (0.8) g/dL | Triglycerides ([1]; female, 15 mg/kg/day): 56.0 (11.0) mg/dL | Urea N ([1]; female, 15 mg/kg/day): 18.0 (1.0) mg/dL | A/G ([1]; male, 5 mg/kg/day): 1.8 (0.1) | ALP ([1]; male, 5 mg/kg/day): 802.0 (253.0) U/L | ALT ([1]; male, 5 mg/kg/day): 172.0 (125.0) U/L | AST ([1]; male, 5 mg/kg/day): 122.0 (190.0) U/L | Albumin ([1]; male, 5 mg/kg/day): 4.8 (0.2) g/dL | CK ([1]; male, 5 mg/kg/day): 888.0 (13,478.0) U/L | Calcium ([1]; male, 5 mg/kg/day): 9.8 (0.5) mg/dL | Chloride ([1]; male, 5 mg/kg/day): 110.0 (2.0) mmol/L | Cholesterol ([1]; male, 5 mg/kg/day): 110.0 (15.5) mg/dL | Creatinine ([1]; male, 5 mg/kg/day): 0.8 (0.2) mg/dL | GGT ([1]; male, 5 mg/kg/day): 137.0 (31.5) U/L | Globulin ([1]; male, 5 mg/kg/day): 2.7 (0.1) g/dL | Glucose ([1]; male, 5 mg/kg/day): 111.0 (26.5) mg/dL | Phos ([1]; male, 5 mg/kg/day): 5.5 (1.7) mg/dL | Potassium ([1]; male, 5 mg/kg/day): 6.0 (1.4) mmol/L | Sodium ([1]; male, 5 mg/kg/day): 147.0 (4.0) mmol/L | T-Bil ([1]; male, 5 mg/kg/day): 0.3 (0.1) mg/dL | TP ([1]; male, 5 mg/kg/day): 7.5 (0.2) g/dL | Triglycerides ([1]; male, 5 mg/kg/day): 46.0 (18.5) mg/dL | Urea N ([1]; male, 5 mg/kg/day): 15.0 (3.5) mg/dL | A/G ([1]; male, 10 mg/kg/day): 1.7 (0.2) | ALP ([1]; male, 10 mg/kg/day): 753.0 (3.5) U/L | ALT ([1]; male, 10 mg/kg/day): 105.0 (26.5) U/L | AST ([1]; male, 10 mg/kg/day): 105.0 (43.5) U/L | Albumin ([1]; male, 10 mg/kg/day): 4.7 (0.2) g/dL | CK ([1]; male, 10 mg/kg/day): 515.0 (2,756.5) U/L | Calcium ([1]; male, 10 mg/kg/day): 10.5 (0.4) mg/dL | Chloride ([1]; male, 10 mg/kg/day): 110.0 (1.5) mmol/L | Cholesterol ([1]; male, 10 mg/kg/day): 99.0 (16.5) mg/dL | Creatinine ([1]; male, 10 mg/kg/day): 0.6 (0.1) mg/dL | GGT ([1]; male, 10 mg/kg/day): 119.0 (32.5) U/L | Globulin ([1]; male, 10 mg/kg/day): 2.9 (0.4) g/dL | Glucose ([1]; male, 10 mg/kg/day): 71.0 (23.0) mg/dL | Phos ([1]; male, 10 mg/kg/day): 5.4 (0.8) mg/dL | Potassium ([1]; male, 10 mg/kg/day): 5.9 (0.9) mmol/L | Sodium ([1]; male, 10 mg/kg/day): 150.0 (3.0) mmol/L | T-Bil ([1]; male, 10 mg/kg/day): 0.3 (0.0) mg/dL | TP ([1]; male, 10 mg/kg/day): 7.5 (0.5) g/dL | Triglycerides ([1]; male, 10 mg/kg/day): 32.0 (6.0) mg/dL | Urea N ([1]; male, 10 mg/kg/day): 20.0 (3.5) mg/dL | A/G ([1]; male, 15 mg/kg/day): 1.6 (0.2) | ALP ([1]; male, 15 mg/kg/day): 957.0 (638.0) U/L | ALT ([1]; male, 15 mg/kg/day): 88.0 (17.0) U/L | AST ([1]; male, 15 mg/kg/day): 103.0 (40.0) U/L | Albumin ([1]; male, 15 mg/kg/day): 4.4 (0.2) g/dL | CK ([1]; male, 15 mg/kg/day): 518.0 (1,392.0) U/L | Calcium ([1]; male, 15 mg/kg/day): 10.1 (0.3) mg/dL | Chloride ([1]; male, 15 mg/kg/day): 112.0 (1.0) mmol/L | Cholesterol ([1]; male, 15 mg/kg/day): 105.0 (50.0) mg/dL | Creatinine ([1]; male, 15 mg/kg/day): 0.6 (0.1) mg/dL | GGT ([1]; male, 15 mg/kg/day): 101.0 (6.0) U/L | Globulin ([1]; male, 15 mg/kg/day): 2.9 (0.5) g/dL | Glucose ([1]; male, 15 mg/kg/day): 67.0 (5.0) mg/dL | Phos ([1]; male, 15 mg/kg/day): 5.2 (0.6) mg/dL | Potassium ([1]; male, 15 mg/kg/day): 5.8 (0.6) mmol/L | Sodium ([1]; male, 15 mg/kg/day): 149.0 (2.0) mmol/L | T-Bil ([1]; male, 15 mg/kg/day): 0.2 (0.2) mg/dL | TP ([1]; male, 15 mg/kg/day): 7.5 (0.8) g/dL | Triglycerides ([1]; male, 15 mg/kg/day): 78.0 (52.0) mg/dL | Urea N ([1]; male, 15 mg/kg/day): 15.0 (2.0) mg/dL | mortality (found dead day 15, determined unrelated to treatment) (5 mg/kg/day): 1 out of 16 | LOAEL (i.v.): 20 mg/kg | NOAEL (i.v. once daily x7 days): 10 mg/kg/day | acute, treatment-related mortality (single i.v. 20 mg/kg, day 1): 5 out of 12 | AUCτ [2]: 21,949 ng · h/mL | CL [2]: 2.27 mL/min/kg | MRT [2]: 4.71 h | Vss [2]: 0.639 L/kg | λz [2]: 0.204 h⁻¹ | APTT ([3]; female, 5 mg/kg): 22.40 (2.05) s | Fibrinogen ([3]; female, 5 mg/kg): 238.00 (40.50) mg/dL | PT ([3]; female, 5 mg/kg): 12.20 (0.25) s | APTT ([3]; female, 10 mg/kg): 20.80 (0.55) s | Fibrinogen ([3]; female, 10 mg/kg): 294.00 (7.50) mg/dL | PT ([3]; female, 10 mg/kg): 11.80 (0.25) s | APTT ([3]; female, 15 mg/kg): 22.60 (0.90) s | Fibrinogen ([3]; female, 15 mg/kg): 300.00 (57.00)^d mg/dL | PT ([3]; female, 15 mg/kg): 12.30 (0.50) s | APTT ([3]; male, 5 mg/kg): 21.60 (0.80) s | Fibrinogen ([3]; male, 5 mg/kg): 306.00 (49.50) mg/dL | PT ([3]; male, 5 mg/kg): 12.00 (0.55) s | APTT ([3]; male, 10 mg/kg): 21.10 (0.45) s | Fibrinogen ([3]; male, 10 mg/kg): 285.00 (22.50) mg/dL | PT ([3]; male, 10 mg/kg): 12.00 (0.25) s | APTT ([3]; male, 15 mg/kg): 22.10 (1.65) s | Fibrinogen ([3]; male, 15 mg/kg): 336.00 (114.00) mg/dL | PT ([3]; male, 15 mg/kg): 12.25 (0.83) s

From publication PMC8923172 (Antimicrobial Agents and Chemotherapy, 2022)
